In ChEMBL document CHEMBL3286272, “Synthesis, biological, and biophysical studies of DAG-indololactones designed as selective activators of RasGRP” (Bioorg Med Chem, 2014) one finds Ki, Ratio Ki and Activity data, which are given here for 5 compounds.

Activity calls are given as the source filed them. The calls are words filed in the database; no cut-off is given here.

As a reminder, the Ki is a measure of affinity in units of concentration, obtained from inhibition or displacement.

Test [1] addresses Protein kinase C alpha type (Homo sapiens, UniProt P17252). Briefly: Displacement of [3H]PDBu from recombinant human PKC-alpha after 5 mins by scintillation counting analysis in presence of phosphatidylserine. Summed up:
(§1)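 [3H]PDBu binding competition with 100 μg/ml phosphatidylserine present; PKCα and RasGRP1-C1 assayed at 37°C for stability. Values are mean ± SEM of triplicate independent experiments.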
Background: Loss of bound radioactivity is the signal in a displacement assay; it reports binding, not function.

The species entered for test [2] is Homo sapiens. Description: Selectivity ratio of Ki for recombinant human PKC-alpha to Ki for recombinant RasGRP1 C1 domain (unknown origin).
Test [3] concerns the target T1, Ras guanyl-releasing protein 3 (Homo sapiens) (UniProt Q8IV61).
T1 sequence (whole entry): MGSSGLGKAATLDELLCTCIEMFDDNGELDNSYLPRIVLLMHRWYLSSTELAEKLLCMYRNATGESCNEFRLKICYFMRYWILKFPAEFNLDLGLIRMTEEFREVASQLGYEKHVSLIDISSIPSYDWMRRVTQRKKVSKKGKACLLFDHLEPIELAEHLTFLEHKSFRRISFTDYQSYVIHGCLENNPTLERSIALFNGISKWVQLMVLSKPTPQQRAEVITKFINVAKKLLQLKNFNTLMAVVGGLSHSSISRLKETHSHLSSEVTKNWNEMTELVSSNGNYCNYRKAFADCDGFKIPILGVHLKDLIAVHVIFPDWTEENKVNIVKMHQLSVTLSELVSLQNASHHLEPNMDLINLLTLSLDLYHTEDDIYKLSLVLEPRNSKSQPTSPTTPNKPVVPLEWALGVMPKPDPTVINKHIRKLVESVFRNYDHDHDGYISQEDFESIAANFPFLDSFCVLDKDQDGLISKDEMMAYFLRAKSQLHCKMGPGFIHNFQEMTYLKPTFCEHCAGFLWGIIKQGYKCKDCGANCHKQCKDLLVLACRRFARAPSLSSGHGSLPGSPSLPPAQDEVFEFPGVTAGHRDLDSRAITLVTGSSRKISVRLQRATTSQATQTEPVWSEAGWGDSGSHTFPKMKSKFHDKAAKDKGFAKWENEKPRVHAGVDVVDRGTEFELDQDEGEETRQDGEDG
Briefly: Activation of RasGRP3 (unknown origin) overexpressed in HEK293 cells assessed as ERK1/2 phosphorylation at 0.1 to 30 uM after 30 mins by Western blot analysis. Format: cell-based.

Test [4] addresses Protein kinase C delta type (Homo sapiens) (UniProt Q05655). Description: Binding affinity to recombinant human GFP-tagged PKC-delta expressed in human LNCAP cells assessed as induction of protein translocation from plasma membrane to internal membrane at 10000 nM after 2 to 10 mins by confocal microscopic analysis. Format: cell-based. Summed up:
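LNCaP cells were transiently transfected with human GFP-PKCδ or GFP-RasGRP3 and imaged 24 h later by live confocal microscopy (488 nm excitation) every 30 s for 30 min after 10 μM ligand. Distribution was assessed from representative images. n = 3–6.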

The next test relates to Lipid bilayer. Briefly: Binding affinity to […] embedded 9:1 DMPC/DMPG giant vesicle at 2.42 to 6.05 uM by fluorescence anisotropy method. Summed up: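 Giant vesicles (DMPC/DMPG 9:1, rapid evaporation, 0.1 M sucrose, 0.1 M KCl, 2 mM Tris pH 7.4) were loaded with DPH-TMA at 1.25 μM final for 30 min at room temperature. Compound from DMSO stock was added at 2.42 and 6.05 μM final. Anisotropy was read at 430 nm with 355 nm excitation.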
(In fluorescence polarisation assays a small probe gives low polarisation when free and higher when bound to something large.)

In test [5] the target is T2, RAS guanyl-releasing protein 1 (Homo sapiens, UniProt O95267).
T2 sequence (O95267 whole entry): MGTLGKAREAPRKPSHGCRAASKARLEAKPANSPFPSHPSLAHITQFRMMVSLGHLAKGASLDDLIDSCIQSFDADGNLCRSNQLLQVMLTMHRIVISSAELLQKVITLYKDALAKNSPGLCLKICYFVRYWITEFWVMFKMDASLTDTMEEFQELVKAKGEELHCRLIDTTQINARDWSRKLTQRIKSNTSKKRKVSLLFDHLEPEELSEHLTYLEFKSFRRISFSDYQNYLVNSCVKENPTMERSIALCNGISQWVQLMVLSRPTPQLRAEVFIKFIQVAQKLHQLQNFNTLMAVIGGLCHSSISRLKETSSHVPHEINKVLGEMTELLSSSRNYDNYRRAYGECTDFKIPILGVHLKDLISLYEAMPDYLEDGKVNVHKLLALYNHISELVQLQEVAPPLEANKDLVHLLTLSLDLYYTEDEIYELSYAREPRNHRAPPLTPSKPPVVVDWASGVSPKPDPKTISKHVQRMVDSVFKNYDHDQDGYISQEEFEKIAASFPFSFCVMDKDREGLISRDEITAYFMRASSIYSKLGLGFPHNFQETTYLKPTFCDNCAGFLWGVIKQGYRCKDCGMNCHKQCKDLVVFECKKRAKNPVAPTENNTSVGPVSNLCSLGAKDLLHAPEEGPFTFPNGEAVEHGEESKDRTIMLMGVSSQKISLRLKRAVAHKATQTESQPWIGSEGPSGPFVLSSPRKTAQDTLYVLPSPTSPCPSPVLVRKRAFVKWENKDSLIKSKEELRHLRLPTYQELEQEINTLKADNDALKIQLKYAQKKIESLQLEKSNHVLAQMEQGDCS
Description: Displacement of [3H]PDBu from recombinant RasGRP1 C1 domain (unknown origin) after 10 mins by scintillation counting analysis in presence of phosphatidylserine. In short, it runs like this:
as §1

The species named for test [6] is Homo sapiens. Briefly: Selectivity ratio of Ki for recombinant human PKC-alpha to Ki for recombinant human GFP-tagged RasGRP3.
For test [7], the species on record is Homo sapiens. Description: Selectivity ratio of Ki for recombinant human PKC-epsilon to Ki for recombinant RasGRP1 C1 domain (unknown origin).

Chain of Protein kinase C delta type (Homo sapiens) (Q05655 whole entry, looked up): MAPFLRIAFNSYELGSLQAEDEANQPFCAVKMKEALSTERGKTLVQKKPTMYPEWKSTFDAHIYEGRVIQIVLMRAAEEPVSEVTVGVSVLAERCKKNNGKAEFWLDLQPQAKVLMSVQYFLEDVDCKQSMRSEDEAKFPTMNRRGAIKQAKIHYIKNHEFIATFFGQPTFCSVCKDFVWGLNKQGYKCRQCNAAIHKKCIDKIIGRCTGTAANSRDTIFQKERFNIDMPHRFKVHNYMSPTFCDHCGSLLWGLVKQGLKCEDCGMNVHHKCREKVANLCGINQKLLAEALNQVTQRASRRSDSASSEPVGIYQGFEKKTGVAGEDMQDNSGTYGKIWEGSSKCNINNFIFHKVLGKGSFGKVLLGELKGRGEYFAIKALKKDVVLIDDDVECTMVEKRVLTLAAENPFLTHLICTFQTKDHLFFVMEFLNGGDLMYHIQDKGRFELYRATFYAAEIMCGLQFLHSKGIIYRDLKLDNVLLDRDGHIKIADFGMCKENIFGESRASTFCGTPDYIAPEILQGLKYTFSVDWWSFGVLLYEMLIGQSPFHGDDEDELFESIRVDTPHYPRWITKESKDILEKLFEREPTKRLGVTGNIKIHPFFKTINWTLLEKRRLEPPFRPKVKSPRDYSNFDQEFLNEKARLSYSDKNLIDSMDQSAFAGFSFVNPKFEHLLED

`CCCC(CCC)C(=O)OCC1(CO)C/C(=C\c2cccc3c2ccn3C)C(=O)O1` (centres undefined): the figures for the Ki in test [1] and in test [5] were 17.8 nM and 1.55 nM, respectively. Moreover, the Ratio Ki in the test listed under Homo sapiens [2] stood at 10; in the test filed under Homo sapiens [6] it was 11; in the test filed under Homo sapiens [7] it was 9.4. Moreover, the result in test [3] and in test [4] was Active. Also, the outcome with Lipid bilayer was inactive.

As to `CCCC(CCC)C(=O)OCC1(CO)C/C(=C\c2ccc3ccn(C)c3c2)C(=O)O1` (centres undefined), the Ki in test [1] came to 7.5 nM; in test [5], 0.87 nM. Further, the figures for the Ratio Ki in the test listed under Homo sapiens [2], in the test filed under Homo sapiens [6] and in the test listed under Homo sapiens [7] were 9, 6 and 9.3, respectively. The result (in test [3]; in test [4]; in the test with Lipid bilayer) was Active.

For the compound `CCCC(CCC)C(=O)OCC1(CO)C/C(=C\c2ccc3c(ccn3C)c2)C(=O)O1` (centres undefined), the values for the Ki in test [1] and in test [5] were 8.25 nM and 0.41 nM, respectively. Further, the Ratio Ki in the test filed under Homo sapiens [2] is 24; in the test listed under Homo sapiens [6], 24; in the test listed under Homo sapiens [7] it was 5.3. The outcome in test [3] and in test [4] was Active. Besides, the result with Lipid bilayer was inactive.

In the case of `CCCC(CCC)C(=O)OCC1(CO)C/C(=C\c2cccc3ccn(C)c23)C(=O)O1` (centres undefined), the results for the Ki in test [1] and in test [5] were 12.9 nM and 0.69 nM, respectively. The Ratio Ki in the test filed under Homo sapiens [2] was found to be 19; in the test filed under Homo sapiens [6], 10; in the test filed under Homo sapiens [7], 17. Further, the result (in test [3]; in test [4]; in the test on Lipid bilayer) was Active.

Turning to `CCCC(CCC)C(=O)OCC1(CO)C/C(=C\c2cn(C)c3ccccc23)C(=O)O1` (centres undefined), the results for the Ki in test [1] and in test [5] were 16.2 nM and 0.25 nM, respectively. Besides, the values for the Ratio Ki in the test filed under Homo sapiens [2], in the test filed under Homo sapiens [6] and in the test filed under Homo sapiens [7] were 65, 49 and 84, respectively. Besides, the result (in test [4]; with Lipid bilayer) was Active.
